The results in this text go back to ChEMBL document CHEMBL1121644, “N-(aminophenyl)oxamic acids and esters as potent, orally active antiallergy agents” (1981).

Calls of active or inactive are those of the source. The calls are words filed in the database; no cut-off is given here.

Broadly, the ED50 is the dose that gives a 50% effect, or the effect in half of the subjects. As usually defined, the inhibition in vivo is the percentage by which the read-out fell short of the control. One may read the % inhibition as the percentage by which the read-out fell short of the control. High values mean strong suppression, low ones little suppression. For orientation: Inhibition means the relative decrease from the control value, in per cent. Read a low Inhibition as little suppression.

The subject of assay [1] is Rattus norvegicus. The experiment in a line: Antiallergic property in passive cutaneous anaphylaxis (PCA) test in rats upon oral administration. Format: functional. An outline of the steps: (§1)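 Male Sprague-Dawley rats (200 g) were sensitized id on the shaved back with 0.05 mL of a 1:100 dilution of rat anti-ovalbumin IgE serum. After 48 h they were challenged iv with 1.0 mL of 0.8% ovalbumin containing 5 mg Evans blue, and killed 40 min later. Wheal area (mm²) was taken as the longest diameter times its perpendicular. ED50 is the dose halving wheal size versus control, from regression over at least four log-spaced doses with five rats per dose.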

For assay [2], the system named is Rattus norvegicus. The experiment in a line: Antiallergic property in passive cutaneous anaphylaxis (PCA) test in rats upon intraperitoneal administration. Conditions: for ED50: ip. Format: functional. Summed up: as §1
Assay [3] relates to Rattus norvegicus. The experiment in a line: Percent inhibition using passive cutaneous anaphylaxis (PCA assay) in rat at 1 mg/kg upon oral administration. Format: functional. Summed up: (§2)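 Rats (male Sprague-Dawley, 200 g) were passively sensitized id with 0.05 mL of 1:100 IgE antiserum raised against ovalbumin. After a 48-h latency they were challenged iv with 0.8% ovalbumin (1.0 mL) plus 5 mg Evans blue. Skin was reflected 40 min later and stained wheals measured as longest diameter × perpendicular (mm²). Results are percent inhibition of wheal size versus control.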

Assay [4] relates to Rattus norvegicus. The assay is described as follows: Percent inhibition of wheal size in passive cutaneous anaphylaxis (PCA) test at 50 mg/kg upon intraperitoneal administration. Format: functional. As to conditions: ip. An outline of the steps:
as §2

Assay [5] has as its system Rattus norvegicus. The experiment in a line: Antiallergic property in passive cutaneous anaphylaxis (PCA) test in rats upon intraperitoneal administration; NA=Not active at 100 mg/kg. Also on record: dose 100 mg/kg. The class given is functional, organism-based. Summed up: as §1
Assay [6] relates to Rattus norvegicus. The experiment in a line: Percent inhibition of wheal size in passive cutaneous anaphylaxis (PCA) test at 50 mg/kg upon oral administration. The class given is functional. Summed up:
as §2

Assay [7] concerns Rattus norvegicus. The assay is described as follows: Antiallergic property in passive cutaneous anaphylaxis (PCA) test in rats upon oral administration; NA=Not active at 100 mg/kg. The class given is functional, organism-based. On the set-up: dose 100 mg/kg. Summed up:
as §1

Assay [8] relates to Rattus norvegicus. The experiment in a line: Percent inhibition of wheal size in passive cutaneous anaphylaxis (PCA) test at 50 mg/kg (administered orally). The class given is functional. As to conditions: po. Summed up:
as §2

In the case of `CCOC(=O)C(=O)Nc1cccc(N)c1C#N`, the ED50 is 0.07 mg/kg in the assay on Rattus norvegicus [1] and 0.05 mg/kg in the assay on Rattus norvegicus [2].
Regarding `COC(=O)c1cccc(NC(=O)C(=O)O)c1C#N`, 1 mg/kg produced 24.5% inhibition in vivo in the assay on Rattus norvegicus [3].
On the same count and under the same terms, the result for `CN(C)c1cccc(NC(=O)C(=O)O)c1C#N` reads 54.7%.
Regarding `CCOC(=O)C(=O)Nc1cccc(Cl)c1C#N`, testing at 50 mg/kg with Rattus norvegicus [4] gave an inhibition in vivo of 56%.
`CCCCNc1cccc(NC(=O)C(=O)OCC)c1C#N`: the ED50 in the assay with Rattus norvegicus [1] and with Rattus norvegicus [2] was 0.3 mg/kg in each case.
In the case of `CCOC(=O)C(=O)Nc1cc(N(C)C)ccc1C#N`, the ED50 in the assay on Rattus norvegicus [1] was more than 100 mg/kg; in the assay with Rattus norvegicus [2], 1.9 mg/kg.
Regarding `CCOC(=O)C(=O)Nc1ccc(N(C)C)cc1C#N`, the results for the ED50 with Rattus norvegicus [1] and in the assay with Rattus norvegicus [2] were 2.4 mg/kg and 1 mg/kg, respectively.
Taken in the same sequence, the figures for `CCOC(=O)C(=O)Nc1cccc(N(C)C(C)C)c1C#N` were 1.2 mg/kg and 0.3 mg/kg.
Consider `CCOC(=O)C(=O)Nc1ccc([N+](=O)[O-])cc1C#N`, for which testing at 50 mg/kg in the assay with Rattus norvegicus [4] gave an inhibition in vivo of 33%.
For the molecule `CCOC(=O)C(=O)Nc1cccc(N2CCN(C)CC2)c1C#N.Cl`, the figures for the ED50 in the assay with Rattus norvegicus [1] and in the assay on Rattus norvegicus [2] were 10.3 mg/kg and 0.04 mg/kg, respectively.
Consider `CCOC(=O)C(=O)Nc1ccccc1C#N`, for which the values for the ED50 with Rattus norvegicus [1] and in the assay on Rattus norvegicus [2] were 2.9 mg/kg and 0.4 mg/kg, respectively.
As to `CCOC(=O)C(=O)Nc1ccc(N)cc1C#N`, the ED50 is 8.8 mg/kg with Rattus norvegicus [1] and 1 mg/kg in the assay on Rattus norvegicus [2].
In the case of `CCOC(=O)C(=O)Nc1c(C#N)cccc1N(C)C`, in the assay with Rattus norvegicus [5], the ED50 result is “inactive”.
`CCNc1cccc(NC(=O)C(=O)OCC)c1C#N`: the ED50 with Rattus norvegicus [1] and in the assay with Rattus norvegicus [2] was 0.03 mg/kg in each case.
Take `CCCCNc1cccc(NC(=O)C(=O)[O-])c1C#N.[Na+]`: in the assay with Rattus norvegicus [3], the % inhibition at 1 mg/kg is 93.5%.
On to `CCOC(=O)C(=O)Nc1cccc(N2CCOCC2)c1C#N`, for which the ED50 turned out to be 6.3 mg/kg with Rattus norvegicus [1] and 1.2 mg/kg with Rattus norvegicus [2].
As for `CCOC(=O)C(=O)Nc1cccc([N+](=O)[O-])c1C#N`, the ED50 worked out at 82 mg/kg in the assay with Rattus norvegicus [1] and 0.4 mg/kg with Rattus norvegicus [2].
`CC(C)Oc1cccc(NC(=O)C(=O)O)c1C#N` registered an inhibition in vivo at 1 mg/kg in the assay with Rattus norvegicus [3] of 75.1%.
For `CCOC(=O)C(=O)Nc1cccc(NC)c1C#N`, the ED50 was 0.1 mg/kg with Rattus norvegicus [1] and 0.2 mg/kg with Rattus norvegicus [2].
Consider `CCOC(=O)C(=O)Nc1cccc(F)c1C#N`, for which the ED50 stood at 59 mg/kg in the assay with Rattus norvegicus [1] and 1.2 mg/kg in the assay with Rattus norvegicus [2].
As to `CCN(CC)c1cccc(NC(=O)C(=O)O)c1C#N`, at 1 mg/kg the inhibition in vivo in the assay on Rattus norvegicus [3] was 99.2%.
Take `N#Cc1c(NC(=O)C(=O)O)cccc1N1CCOCC1`: in the assay on Rattus norvegicus [3], 1 mg/kg produced 14.1% inhibition in vivo.
On to `CCOC(=O)C(=O)Nc1cccc(N(C)C)c1C#N`, for which the results for the ED50 in the assay with Rattus norvegicus [1] and in the assay with Rattus norvegicus [2] were 4.2 mg/kg and 0.2 mg/kg, respectively.
With `CNc1cccc(NC(=O)C(=O)[O-])c1C#N.[Na+]`, the ED50 in the assay with Rattus norvegicus [1] turned out to be 0.07 mg/kg. In the assay on Rattus norvegicus [3], this molecule registered an inhibition in vivo at 1 mg/kg of 96%.
Take `Cc1cccc(NC(=O)C(=O)O)c1C#N`: the inhibition in vivo at 1 mg/kg with Rattus norvegicus [3] was determined as 32.3%.
In the case of `CCOC(=O)C(=O)Nc1cccc(OC(C)C)c1C#N`, the values for the ED50 in the assay with Rattus norvegicus [1] and in the assay on Rattus norvegicus [2] were 1 mg/kg and 2 mg/kg, respectively.
Turning to `CCOC(=O)C(=O)Nc1cccc(C)c1C#N`, the ED50 was determined as 4.6 mg/kg in the assay on Rattus norvegicus [1] and 5.3 mg/kg with Rattus norvegicus [2].
On to `CCCNc1cccc(NC(=O)C(=O)[O-])c1C#N.[Na+]`, for which the % inhibition at 1 mg/kg in the assay with Rattus norvegicus [3] worked out at 83.1%.
As for `CCOC(=O)C(=O)Nc1cccc(OC)c1C#N`, the ED50 in the assay with Rattus norvegicus [1] came out at 55.5 mg/kg; in the assay with Rattus norvegicus [2], 5.3 mg/kg.
`CCOC(=O)C(=O)Nc1cccc(N2CCCC2)c1C#N`: the inhibition in vivo at 50 mg/kg in the assay on Rattus norvegicus [6] and with Rattus norvegicus [4] was 83% throughout.
For the molecule `CCOC(=O)C(=O)Nc1cccc(S(C)(=O)=O)c1C#N`, in the assay with Rattus norvegicus [5], the ED50 entry was “inactive”.
The molecule `CCCCCOc1cccc(NC(=O)C(=O)OCC)c1C#N` displayed an Inhibition in the assay on Rattus norvegicus [2] of 25%.
With `CCN(C)c1cccc(NC(=O)C(=O)O)c1C#N`, the inhibition in vivo at 1 mg/kg in the assay on Rattus norvegicus [3] stood at 56.3%.
`O=C([O-])c1cc(=O)c2c(OCC(O)COc3cccc4oc(C(=O)[O-])cc(=O)c34)cccc2o1.[Na+].[Na+]` [CROMOLYN SODIUM] gave an ED50 in the assay with Rattus norvegicus [2] of 8 mg/kg. Further, the ED50 result with Rattus norvegicus [7] is “inactive”.
As for `CCCNc1cccc(NC(=O)C(=O)OCC)c1C#N`, the median effective dose (ED50) in the assay on Rattus norvegicus [1] was 0.7 mg/kg; in the assay on Rattus norvegicus [2], 0.5 mg/kg.
In the case of `CCOC(=O)C(=O)Nc1cccc(NC(C)=O)c1C#N`, the inhibition in vivo at 50 mg/kg with Rattus norvegicus [8] and in the assay on Rattus norvegicus [4] was 91% in each case.
In the assay on Rattus norvegicus [3], `CCNc1cccc(NC(=O)C(=O)O)c1C#N` gave an inhibition in vivo at 1 mg/kg of 58.9%.
Consider `CCOC(=O)C(=O)Nc1ccc(C(F)(F)F)c(N2CCOCC2)c1C#N`, for which the ED50 in the assay on Rattus norvegicus [1] is more than 100 mg/kg; in the assay on Rattus norvegicus [2], 0.1 mg/kg.
Turning to `CCOC(=O)C(=O)Nc1cccc(N(CC)CC)c1C#N`, the ED50 came out at 0.9 mg/kg with Rattus norvegicus [1] and 0.7 mg/kg with Rattus norvegicus [2].
Molecule `N#Cc1c(N)cccc1NC(=O)C(=O)O` gave an inhibition in vivo at 1 mg/kg in the assay on Rattus norvegicus [3] of 21.2%.
On to `CCOC(=O)C(=O)Nc1cccc(C(=O)OC)c1C#N`, for which the values for the ED50 in the assay on Rattus norvegicus [1] and with Rattus norvegicus [2] were 0.8 mg/kg and 1.2 mg/kg, respectively.
For the molecule `CCOC(=O)C(=O)Nc1cccc(N(C)CC)c1C#N`, the figures for the ED50 with Rattus norvegicus [1] and with Rattus norvegicus [2] were 0.5 mg/kg and 0.3 mg/kg, respectively.
`CCOC(=O)C(=O)Nc1cccc(Br)c1C#N`: the ED50 result in the assay with Rattus norvegicus [5] was “inactive”.
In the assay on Rattus norvegicus [6], `CCOC(=O)C(=O)Nc1cccc(C(C)C)c1C#N` displayed an inhibition in vivo at 50 mg/kg of 18%. The ED50 entry with Rattus norvegicus [5] was “inactive”.
In the assay with Rattus norvegicus [2], `CCOC(=O)C(=O)Nc1cccc(N2CCCCC2)c1C#N` registered an ED50 of 2.2 mg/kg. Also, in the assay on Rattus norvegicus [7], the ED50 result was “inactive”.
